# Results as given in ChEMBL document CHEMBL1138264, “Aromatic lipoxin A4 and lipoxin B4 analogues display potent biological activities” (J Med Chem, 2007).
# Activity calls are given as the source filed them. The calls are words filed in the database; no cut-off is given here.
# How the values were obtained:
# [1] = tested on: THP-1; assay: Increase in human THP1 cells mediated phagocytosis of apoptotic polymorphonuclear leukocytes at 0.1 pM to 1 nM after 15 mins; type: functional, cell-based
# How it was run: (§1)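 THP-1 cells differentiated with 100 nM PMA for 48 h (5 × 10^5 cells/well), pretreated 15 min at 37 °C, then co-incubated 2 h at 37 °C with 1 × 10^6 human PMNs made apoptotic by 20 h culture. Vehicle was 0.1% DMSO or ethanol. After cold PBS washes, myeloperoxidase staining; % THP-1 cells containing ≥1 PMN (≥400 cells, duplicate wells); n = 3.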
# [2] = tested on: THP-1; assay: Increase in human THP1 cells mediated phagocytosis of apoptotic polymorphonuclear leukocytes at 1 nM in presence of pan-FPR/ALXR antagonist Boc2; type: functional, cell-based
# How it was run: (§2)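 PMA-differentiated THP-1 cells given Boc2 (100 µM), with or without stimulus, for 15 min at 37 °C. Then co-incubated 2 h with apoptotic human PMNs. Phagocytosis scored by myeloperoxidase staining as % THP-1 cells containing PMNs; mean ± SEM, n = 3, compared with no Boc2.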
# [3] = tested on: THP-1; assay: Increase in human THP1 cells mediated phagocytosis of apoptotic polymorphonuclear leukocytes at 0.01 pM to 1 nM after 15 mins; type: functional, cell-based; how it was run: as §1
# [4] = tested on: THP-1; assay: Increase in human THP1 cells adherence to laminin after 30 mins; type: functional, cell-based
# How it was run: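 THP-1 cells loaded with 1 µM BCECF-AM for 20 min at 37 °C, then resuspended at 3.3 × 10^6/mL in PBS2+ with 0.1% BSA. Cells settled 10 min on laminin-coated wells, then given agonist or vehicle for 30 min at 37 °C. Washed, lysed in NaOH/SDS, fluorescence read. Percent adherence above vehicle; three experiments, each in triplicate.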
# [5] = tested on: Mus musculus; assay: Decrease in zymosan-induced neutrophil accumulation in mouse model of peritonitis at 50 ug/kg, iv; type: functional, organism-based
# How it was run: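 Zymosan A peritonitis in mice: analogue at 0.5-50 µg/kg given intravenously (vehicle n = 15; n = 6 per dose group), followed 5 min later by i.p. zymosan A, 1 mg in 0.5 mL sterile PBS. Peritoneal lavage at 4 h with PBS/3 mM EDTA/heparin. Cells Fc-blocked, stained with PE anti-Gr-1 and counted as neutrophils (Gr-1+). Mean ± SEM versus vehicle.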
# [6] = tested on: THP-1; assay: Induction of F-actin rearrangement in human THP1 cells at 1 nM after 15 mins; type: functional, cell-based
# How it was run: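 PMA-differentiated THP-1 cells (1 × 10^6/well) on glass coverslips, exposed to stimulus at 1 nM for 15 min. Fixed in 3.8% paraformaldehyde, permeabilized with 0.1% Triton X-100, stained with 0.33 µmol/L Oregon Green-phalloidin for 30 min. F-actin localization imaged by fluorescence microscopy (×100 oil objective); three independent experiments.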
# [7] = tested on: THP-1; assay: Increase in human THP1 cells mediated phagocytosis of apoptotic polymorphonuclear leukocytes at 0.01 pM after 15 mins; type: functional, cell-based; how it was run: as §1
# [8] = tested on: THP-1; assay: Increase in human THP1 cells mediated phagocytosis of apoptotic polymorphonuclear leukocytes at 1 pM in presence of pan-FPR/ALXR antagonist Boc2; type: functional, cell-based; how it was run: as §2
# [9] = tested on: THP-1; assay: Increase in human THP1 cells mediated phagocytosis of apoptotic polymorphonuclear leukocytes at 1 nM after 15 mins; type: functional, cell-based; how it was run: as §1
# [10] = tested on: THP-1; assay: Increase in human THP1 cells mediated phagocytosis of apoptotic polymorphonuclear leukocytes at 10 pM after 15 mins; type: functional, cell-based; how it was run: as §1
Structure (SMILES),Activity [1],Activity [2],Activity [3],Activity [4],Activity [6],other results
CCCCC[C@H](O)/C=C/C=C\C=C\C=C\[C@@H](O)[C@@H](O)CCCC(=O)O,Active,inactive,,,,
CCCCC[C@H](O)c1ccccc1/C=C/[C@@H](O)[C@@H](O)CCCC(=O)O,,,inactive,,,
CCCCC[C@@H](O)c1ccccc1/C=C/[C@@H](O)[C@@H](O)CCCC(=O)OC,Active,,,Active,Active,Activity [5]: Active; Activity [7]: inactive; Activity [8]: inactive
CCCCC[C@H](O)c1ccccc1/C=C/[C@@H](O)[C@@H](O)CCCC(=O)OC,,inactive,,Active,Active,Activity [9]: Active
CCCCC[C@H](O)[C@H](O)/C=C/c1ccccc1[C@@H](O)CCCC(=O)OC(C)(C)C,,,,,Active,Activity [10]: Active
CCCCC[C@@H](O)c1ccccc1/C=C/[C@@H](O)[C@@H](O)CCCC(=O)O,,,inactive,,,
